13 compounds from ChEMBL document CHEMBL2429751, “Diterpenoids and sesquiterpenoids from the roots of Illicium majus” (J Nat Prod, 2013) can be followed below.

Activity calls are given as the source filed them. The calls are words filed in the database; no cut-off is given here.

For data set [1], the system named is Coxsackievirus B3. The data set can be described thus: Selectivity index, ratio of TC50 for African green monkey Vero cells to IC50 for Coxsackievirus B3. The format is toxicity, cell-based. The note with it: read-out: Selectivity Index. In a few lines:
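SI is TC50/IC50. TC50 comes from 48 h Vero CPE cytotoxicity and IC50 from Cox B3 (100 TCID50) CPE inhibition in Vero cells, both by Reed–Muench analysis.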

The test system of data set [2] is Coxsackievirus B3. The data set can be described thus: Antiviral activity against Coxsackievirus B3 infected in African green monkey Vero cells assessed as protection against virus-induced cytopathic effect after 48 hrs by Reed-Muench analysis. The class given is functional, organism-based. Also on record: unit not given here. A digest of the protocol: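 Confluent Vero monolayers were infected with 100 TCID50 Cox B3 and allowed 1 h adsorption at 37 °C. Cells were PBS-washed, then kept at 37 °C in maintenance medium with 2% FBS, with or without graded compound concentrations. CPE was scored once virus controls reached 4+, and IC50 was derived by Reed–Muench analysis.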

The next data set deals with Vero. In words: Cytotoxicity against African green monkey Vero cells after 48 hrs by Reed-Muench analysis. The class given is cell-based. Also on record: unit not given here. The following applies: chlorocebus sabaeus. In a few lines: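 Vero cells were seeded and, after 24 h, exposed to graded compound concentrations for 48 h at 37 °C under 5% CO2. Cell damage was scored microscopically as CPE, and TC50 was calculated by Reed–Muench analysis.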

Take `CC(C)c1ccc2c(c1)CC[C@H]1[C@@](C)(C(=O)O)CCC[C@]21C`: the selectivity ratio in the data set with Coxsackievirus B3 [1] worked out at 6.7. For the compound `CC1=C(C(=O)O[C@@]23OC[C@]4(C)[C@@]5(O)CC[C@@H](C)[C@@]5(CC(=O)[C@]24C)[C@H]3O)CCC1=O`, the IC50 in the data set on Coxsackievirus B3 [2] is 66.7. For the same compound, in the data set with Vero, the TC50 worked out at 200. Moreover, the selectivity ratio in the data set on Coxsackievirus B3 [1] amounted to 3. On the same counts, the results for `C[C@@H]1CC[C@@]23O[C@@]4(O)C[C@@]12[C@@H](O)C(=O)OC[C@@]3(CO)[C@@]4(C)O` are 66.7, 200 and 3. For `C[C@H](CO)c1ccc2c(c1)CC[C@H]1[C@@](C)(C(=O)O)CCC[C@]21C`, in that order: 17.4, 138.7 and 8. As to `C[C@@H](CO)c1ccc2c(c1)CC[C@H]1[C@@](C)(C(=O)O)CCC[C@]21C`, the IC50 with Coxsackievirus B3 [2] is listed as 12.8. The same compound had a TC50 with Vero of 66.7. Further, in the data set on Coxsackievirus B3 [1], the selectivity ratio came to 5.2.

Turning to `C[C@@H]1CC[C@@]23O[C@@]4(O)C[C@@]12[C@@H](O)C(=O)OC[C@@]3(CO[C@@H]1O[C@H](CO)[C@@H](O)[C@H](O)[C@H]1O)[C@@]4(C)O`, the outcome with Coxsackievirus B3 [2] was inactive. In the case of `C[C@@]12COC(=O)[C@]1(C)[C@@H](OC(=O)c1ccccc1)[C@]13CC(=O)O[C@@]1(C)CC[C@]23O`, the result in the data set with Coxsackievirus B3 [2] was inactive. On to `C[C@](O)(CO)c1ccc2c(c1)CC[C@H]1[C@@](C)(C(=O)O)CCC[C@]21C`, for which, in the data set on Coxsackievirus B3 [2], the IC50 is on record as 22.2. In the data set with Vero, the TC50 was found to be 138.7. In addition, the selectivity ratio in the data set with Coxsackievirus B3 [1] worked out at 6.2. With `C[C@]1(CO)CCC[C@]2(C)c3ccc([C@](C)(O)CO)cc3CC[C@@H]12`, the result in the data set with Coxsackievirus B3 [2] was inactive.

As for `CC(C)(O)c1ccc2c(c1)C(=O)C[C@H]1[C@@](C)(CO)CCC[C@]21C`, the result in the data set on Coxsackievirus B3 [2] was inactive. Take `CC(C)(O)c1ccc2c(c1)C(=O)C[C@H]1[C@@](C)(C(=O)O)CCC[C@]21C`: the selectivity ratio with Coxsackievirus B3 [1] was 3.9.

`C[C@]1(CO)CCC[C@]2(C)c3ccc([C@@](C)(O)CO)cc3CC[C@@H]12`: in the data set on Coxsackievirus B3 [2], the result was inactive. With `C[C@@]12COC(=O)[C@]1(C)[C@@H](O)[C@@]13CC(=O)O[C@@]21CC=C3CO[C@@H]1O[C@H](CO)[C@@H](O)[C@H](O)[C@H]1O`, in the data set on Coxsackievirus B3 [2], the IC50 is listed as 51.7. The same compound registered a TC50 in the data set on Vero of 200. The selectivity ratio in the data set with Coxsackievirus B3 [1] worked out at 3.9.
